Source: PubChem (Johns Hopkins Ion Channel Center)
TRPC6 activator: activators of mouse TRPC6 channel; Q61143; HEK293-TRPC6 membrane potential dye fluorescence; stronger effect = higher value; B-score at 10 µM; 310,000 compounds, 0.13% hits; AID 2550;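 active means B-score of the integrated fluorescence ratio above library mean plus 3 SD, and starting fluorescence ratio within library mean plus 5 SD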;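 further: higher score means more depolarization so channel activation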
Target sequence (Q61143 whole entry, looked up): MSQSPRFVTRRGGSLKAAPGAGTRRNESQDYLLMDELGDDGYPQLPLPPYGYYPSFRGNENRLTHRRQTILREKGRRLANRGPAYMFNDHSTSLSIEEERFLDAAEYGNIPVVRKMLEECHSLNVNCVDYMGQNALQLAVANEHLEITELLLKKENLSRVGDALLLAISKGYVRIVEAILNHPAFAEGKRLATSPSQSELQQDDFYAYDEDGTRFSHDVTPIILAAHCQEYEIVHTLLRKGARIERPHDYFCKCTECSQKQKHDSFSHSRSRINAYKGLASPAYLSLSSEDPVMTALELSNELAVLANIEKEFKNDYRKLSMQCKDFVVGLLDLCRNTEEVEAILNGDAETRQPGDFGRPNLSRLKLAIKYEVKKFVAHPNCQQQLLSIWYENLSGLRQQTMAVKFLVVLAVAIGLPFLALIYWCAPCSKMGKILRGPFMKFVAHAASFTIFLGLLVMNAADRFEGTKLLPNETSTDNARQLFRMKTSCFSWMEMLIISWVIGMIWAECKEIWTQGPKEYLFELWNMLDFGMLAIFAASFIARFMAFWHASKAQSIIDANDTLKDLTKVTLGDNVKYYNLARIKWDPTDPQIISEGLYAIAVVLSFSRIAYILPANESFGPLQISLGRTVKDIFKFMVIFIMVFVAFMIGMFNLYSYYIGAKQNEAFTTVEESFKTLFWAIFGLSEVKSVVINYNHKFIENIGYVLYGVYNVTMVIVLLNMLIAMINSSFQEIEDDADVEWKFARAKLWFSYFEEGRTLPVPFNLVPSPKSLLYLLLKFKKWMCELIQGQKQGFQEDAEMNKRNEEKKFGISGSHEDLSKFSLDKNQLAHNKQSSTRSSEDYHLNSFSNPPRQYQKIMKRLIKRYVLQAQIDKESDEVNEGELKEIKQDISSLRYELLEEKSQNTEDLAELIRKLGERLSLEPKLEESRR
TRPC4 act: opens the mouse TRPC4 cation channel. Q9QUQ5. HEK293 TRPC4beta/mu-opioid, Fluo4 calcium fluorescence; stronger effect = higher value. B-score at 10 µM. 310,000 compounds, 0.49% hits;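 active means B-score above 5 SD of library B-scores, and initial fluorescence ratio not above library mean plus 5 SD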;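 further: positive B-score marks a calcium rise read as TRPC4 activation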
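system = HEK293 cells stably co-expressing mouse TRPC4beta and mu-opioid receptor | schedule = Fluo4 dye loading 45 min at room temperature, 110 s recording | measure = B-scored integrated calcium fluorescence ratio | signal = Fluo4 calcium-sensitive dye fluorescence, kinetic, 1 Hz baseline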
TRPC4 PAM: TRPC4 (mouse) allosteric potentiation; Q9QUQ5; B-score at 10 µM; HEK293 TRPC4beta/mu-opioid, DAMGO EC20, Fluo-4 Ca2+ flux; stronger effect = higher value; 310,000 compounds, 0.42% hits;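 active means B-score of calcium response area above 5 SD of library B-scores, with initial fluorescence ratio within 5 SD of library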
TRPC4 inh: blocks the mouse TRPC4 cation channel; Q9QUQ5; B-score at 10 µM; 300,000 compounds, 0.39% hits; HEK293 TRPC4beta/mu-opioid, DAMGO-evoked Fluo4 calcium flux; stronger effect = lower value;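 active means B-score over 3 SD under the library average, no early fluorescence shift, positive overall ratio signal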
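Assay system: Stable TRPC4beta/mu-opioid receptor HEK293 cells | Reagent: DAMGO in two steps, submaximal then maximal | Compound dosing: Single concentration per test compound | Signal: Fluo4 Ca2+ flux fluorescence | Evaluation: Per-well B score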
TRPC6 inh: inhibitors of mouse TRPC6 channel | AID 2553 | B-score at 10 µM | Q61143 | 310,000 compounds, 1.1% hits | HEK293-TRPC6, membrane potential dye, ACh-evoked depolarization; stronger effect = lower value;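 active means B-score under library mean minus 3 SD, initial fluorescence not abnormally high, positive integrated signal ratio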;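 further: B-score derived from integrated fluorescence ratio over the kinetic read; more negative B-score means stronger inhibition of depolarization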
TRPC4 spec 2: mouse TRPC4 off-target activity of TRPC6 inhibitors, second screen; 920 compounds, 42% hits; inhibition, % at 10 µM; shares compounds with TRPC6 inh; HEK293 TRPC4/MOR, membrane potential dye fluorescence; channel activated by saturating DAMGO dose;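 active means compounds whose fluorescence signal differed from control wells by over 3 SD, either direction, in both duplicate plates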
TRPC4 spec: selectivity of TRPC6 inhibitors: effect on mouse TRPC4; shares compounds with TRPC6 inh; HEK293 TRPC4/mu-opioid, membrane potential fluorescence; activity change, negative = inhibition, % at 10 µM; 920 compounds, 61% hits; AID 2777;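 active means rise or fall in signal beyond 3 SD of buffer-only wells in both replicate plates, either sign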;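 further: integrated kinetic ratio of fluorescence range over baseline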
HEK293 MPD ctr 2-1: second counter-screen for TRPC6 inhibitors: parental HEK293 cells | shares compounds with TRPC6 inh | AID 2779 | 920 compounds, 31% hits | signal change vs control, % at 10 µM | parental HEK293 membrane potential dye fluorescence; maximal acetylcholine challenge after compound addition;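 active means membrane potential signal moving either way by over 3 SD of the maximum-effect control, in both duplicate plates, meaning non-specific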
HEK293 MPD ctr-1: parental HEK293 nonspecific activity of TRPC6 inhibitors; shares compounds with TRPC6 inh; parental HEK293 membrane potential dye fluorescence; membrane potential signal change, % at 10 µM; 920 compounds, 60% hits; AID 2780;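 active means membrane potential signal shifting up or down by more than 3 SD of buffer-only wells, on both duplicate plates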
HEK293 MPD ctr-2: checks TRPC6 modulator effects in parental HEK293 cells | shares compounds with TRPC6 inh | membrane potential dye fluorescence | membrane potential signal change, % at 10 µM | 2,400 compounds, 51% hits | AID 488924;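 active means membrane potential signal moves up or down beyond 5 SD from buffer-only wells, on both duplicate plates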
HEK293 MPD ctr 2-2: second check of TRPC6 modulator effects in parental HEK293 cells; shares compounds with TRPC6 inh; membrane potential dye fluorescence; after compound, maximal acetylcholine stimulation; inhibition, % at 10 µM; 2,400 compounds, 14% hits; AID 488926;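 active means membrane potential signal drops by more than 5 SD from the mean control signal, in both duplicate plates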
TRPC4 ctr mod: mouse TRPC4 off-target activity of TRPC6 modulators. shares compounds with TRPC6 inh. HEK293 TRPC4/mu-opioid, membrane potential fluorescence. percent change from control (negative = decrease, positive = increase), % at 10 µM. 2,400 compounds, 69% hits;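 active means membrane potential signal moved up or down beyond 5 SD of buffer control wells, in both duplicate plates, actives on both sides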
TRPC4/MOR inh 2: mouse TRPC4 off-target activity of TRPC6 modulators, second screen; shares compounds with TRPC6 inh; HEK293 TRPC4/mu-opioid, membrane potential dye fluorescence; stimulated with maximal-effect DAMGO; inhibition, % at 10 µM; 2,400 compounds, 55% hits; AID 488928;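 active means drop in membrane potential signal beyond 5 SD of the control wells in both duplicate plates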;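 further: TRPC4 counter screen for TRPC6 hits run under conditions tuned for TRPC6 not TRPC4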
TRPC6 block conf: confirmation of mouse TRPC6 inhibitors | shares compounds with TRPC6 inh | AID 488960 | 3,300 compounds, 43% hits | inhibition, % at 10 µM | HEK293-TRPC6, membrane potential dye, ACh-evoked depolarization;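 active means fluorescence ratio falls more than 5 SD below the full-stimulation control mean, in both duplicate runs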;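 further: integrated fluorescence ratio of peak minus minimum over baseline after agonist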
TRPC6 act confirm: mouse TRPC6 activator confirmation. shares compounds with TRPC6 inh. activation, % at 10 µM. 2,800 compounds, 11% hits. HEK293-TRPC6 membrane potential dye fluorescence, FDSS;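 active means ratio signal rise beyond 5 SD above unstimulated control wells' mean, seen in both duplicate runs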
A number is an active result; 0 = inactive; - = no result shown; + = active, no number. An excerpt weighted towards active compounds, which were near 2.3% of everything screened.

SMILES	TRPC6 activator	TRPC4 act	TRPC4 PAM	TRPC4 inh	TRPC6 inh	HEK293 MPD ctr-2	HEK293 MPD ctr 2-2	TRPC4 ctr mod	TRPC4/MOR inh 2	TRPC6 block conf	TRPC6 act confirm	others
CC1(C)C2([N+](=O)[O-])CN3CC1([N+](=O)[O-])CN(C2)C3C(O)C(O)C(O)CO (stereo unspecified)	0	0	0	0	0	-	-	-	-	-	-
CCOC(=O)c1cnc2c(cnn2C)c1NCCCn1ccnc1	0	0	0	0	-7.5	-352%	115%	-52%	68%	73%	0
Cc1ccc(C2C3=C(NCCN=C3c3ccccc3)C(=O)N2c2ccccc2)cc1 (stereo unspecified)	0	0	0	0	-6.6	-	-	-	-	75%	0	TRPC4 spec 2=16%;TRPC4 spec=18%;HEK293 MPD ctr 2-1=0;HEK293 MPD ctr-1=1.3%
CC(C)Nc1nc(SCC(N)=O)nc(N2CCOCC2)n1	0	0	0	0	0	-	-	-	-	-	-
O=C(Nc1nnc(-c2ccc3c(c2)CCCC3)o1)c1ccccc1Cl	0	0	0	0	0	-	-	-	-	-	-
CCCCN(C(=O)CSc1nnnn1-c1ccccc1OC)C1CCS(=O)(=O)C1 (stereo unspecified)	0	0	0	0	0	-	-	-	-	-	-
CC1=NN(c2ccc(C(=O)OC(C)C)cc2)C(=O)/C1=C\C=C\c1ccco1	0	0	0	0	-6.26	0	0	0	45.0%	0	0
COc1cccc(CNc2nc3ccccc3n2C)c1O	0	0	0	0	-5.7	0	0	0	43%	0	0
Fc1ccc(-c2cn(-c3ccccc3)c3[n+]2CCS3)cc1	0	0	0	0	0	-	-	-	-	-	-
CCOc1ccc(N(C(=O)Cn2nnc3ccccc32)C(C(=O)NC(C)(C)CC)c2cccn2C)cc1 (stereo unspecified)	0	0	0	0	0	-	-	-	-	-	-
CCOC(=O)c1sc(=S)n(-c2ccccc2Cl)c1SC	0	0	0	0	-7.7	-	-	-	-	0	0	TRPC4 spec 2=0;TRPC4 spec=0;HEK293 MPD ctr 2-1=0;HEK293 MPD ctr-1=0
Cc1cc(N2CCN(c3ccc([N+](=O)[O-])c4cccnc34)CC2)c2ccccc2n1	0	0	0	0	0	-	-	-	-	-	-
Cc1ccc(OCCCNC2CCCC2)cc1	0	0	0	0	0	-	-	-	-	-	-
CCN(CC#CCC(O)(c1ccccc1)C1CCCC1)C(C)C (stereo unspecified)	0	0	0	0	-5.58	188.0%	0	33.5%	0	55.5%	-
N#Cc1c(Cl)nsc1NC(=O)c1ccccc1	0	0	0	0	-5.29	255.5%	0	101.0%	79.5%	71.0%	-
COCCNc1c([N+](=O)[O-])c(=O)n(-c2ccccc2)c2ccccc12	0	0	0	0	0	-	-	-	-	-	-
C/C(=N\N(c1ccccc1)c1ccccc1)c1ccc(O)cc1	0	0	0	0	0	-	-	-	-	-	-
COc1ccc(COc2cc(-c3cccc(OC)c3)nc3ccc(N)cc23)cc1	0	0	0	0	-8.3	-	-	-	-	0	0	TRPC4 spec 2=0;TRPC4 spec=-9.5%;HEK293 MPD ctr 2-1=0;HEK293 MPD ctr-1=0
COc1ccccc1N1CCN(c2cc(N3CCCC3)nc(C)n2)CC1	0	0	0	0	0	-	-	-	-	-	-
COc1cc(Nc2nc3ccccc3nc2NS(=O)(=O)c2ccc([N+](=O)[O-])cc2)cc(OC)c1OC	0	0	0	0	-6.4	-116%	0	-26%	50%	48%	0
c1csc(-c2nn3c(C4COc5ccccc5O4)nnc3s2)c1 (stereo unspecified)	0	0	0	0	-12	0	0	0	0	0	0
CN(C)c1nc(N)c(C(=O)N=C(N)N)nc1Cl	0	0	0	0	-7.34	-	-	-	-	0	0	TRPC4 spec 2=0;TRPC4 spec=-23.7%;HEK293 MPD ctr 2-1=0;HEK293 MPD ctr-1=-364.0%
Cc1cc(N2CCN(C)CC2)ccc1NC(=O)c1ccc(-c2ccc(Cl)cc2)o1	0	50	0	0	-9	-	-	-	-	67%	0	TRPC4 spec 2=16%;TRPC4 spec=2.7%;HEK293 MPD ctr 2-1=0;HEK293 MPD ctr-1=-334%
CCOC(=O)c1cnc2c(cnn2C)c1NCCCN(C)C	0	0	0	0	0	-	-	-	-	-	-
CCOC(=O)c1c[nH]c(=S)n(-c2ccccc2)c1=O	0	0	0	0	0	-	-	-	-	-	-
SMILES	TRPC6 activator	TRPC4 act	TRPC4 PAM	TRPC4 inh	TRPC6 inh	HEK293 MPD ctr-2	HEK293 MPD ctr 2-2	TRPC4 ctr mod	TRPC4/MOR inh 2	TRPC6 block conf	TRPC6 act confirm	others
Cc1c(CCOC(=O)CC23CC4CC(CC(C4)C2)C3)sc[n+]1Cc1ccccc1	0	0	0	-6	-5.3	0	0	0	40%	56%	0
CC1=NN(c2ccccc2)C(=O)/C1=C/c1cn(C)c2ccccc12	0	0	0	0	-5.39	0	0	-11.5%	40.5%	0	0
Cn1c(NCc2c[nH]c3ccccc23)nc2ccccc21	0	0	0	-5	-6.7	-	-	-	-	0	0	TRPC4 spec 2=48%;TRPC4 spec=-12%;HEK293 MPD ctr 2-1=0;HEK293 MPD ctr-1=-214%
COCCCNc1nc(-c2ccncc2)nc2ccccc12	0	0	0	0	0	-	-	-	-	-	-
Fc1ccccc1CNCCC(Cc1ccccc1)c1ccc2c(c1)OCO2 (stereo unspecified)	0	70	0	-8	-6.3	119%	0	48%	69%	0	-
Cc1ccc(NS(=O)(=O)c2ccc(C(=O)N3CCN(S(=O)(=O)c4ccccc4)CC3)cc2)cc1	0	0	0	0	0	-	-	-	-	-	-
O=C(CSc1nc(-c2ccccc2)cc(C(F)(F)F)n1)NCCN1CCOCC1	0	0	0	0	0	-	-	-	-	-	-
Cc1cc(C)n(C(=O)CNC(=O)c2cccc(Cl)c2)n1	0	0	0	0	0	-	-	-	-	-	-
